Data as given in ChEMBL document CHEMBL4689842, “EUbOPEN Chemogenomics Library wave 1” (2021).

System: U2OS
Experiment: Multiplex assay against U2OS
Assay type: toxicity, cell-based
Conditions: human
Summary of the method: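 Hoechst33342, BioTracker Green Microtubule Cytoskeleton Dye, MitoTracker Red and Annexin V Alexa Fluor 680 were added to live cells at seeding, and imaging on a CQ1 microscope at 37°C and 5% CO2 followed compound addition. Gating by CellPathfinder machine learning separated cells into Hoechst high-intensity objects or normal cells, then normal cells into healthy, pyknosed or fragmented nuclei, then pyknosed cells into mitotic or apoptotic. Per cents of healthy-nucleus cells are reported for the tubulin, mitochondrial-mass and membrane-permeability phenotypes.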

[1] = 12 h, 1 µM, compound concentration 1 uM, replicate 1
[2] = 12 h, 1 µM, compound concentration 1 uM, replicate 2
[3] = 12 h, 10 µM, compound concentration 10 uM, replicate 1
[4] = 12 h, 10 µM, compound concentration 10 uM, replicate 2
[5] = 24 h, 1 µM, compound concentration 1 uM, replicate 1
[6] = 24 h, 1 µM, compound concentration 1 uM, replicate 2
[7] = 24 h, 10 µM, compound concentration 10 uM, replicate 1
[8] = 24 h, 10 µM, compound concentration 10 uM, replicate 2
[9] = 48 h, 1 µM, compound concentration 1 uM, replicate 1
[10] = 48 h, 1 µM, compound concentration 1 uM, replicate 2
[11] = 48 h, 10 µM, compound concentration 10 uM, replicate 1
[12] = 48 h, 10 µM, compound concentration 10 uM, replicate 2

In the case of `C=CC(=O)Nc1cc2c(Nc3ccc(F)c(Cl)c3)ncnc2cc1OCCCN1CCOCC1.Cl.Cl` [CANERTINIB DIHYDROCHLORIDE], the “Population Apoptotic (%)” value [1] was 91%, the “Population Fragmented Nuclei (%)” value [1] was 16% and the “Population Healthy Nuclei (%)” value [1] was 0%. The “Population Hoechst High Intensity Objects (%)” value [1] was 5%, the “Population Membrane Permeable-Phenotype (%)” value [1] was 0% and the “Population Mitochondria Different-Phenotype (%)” value [1] was 100%. The “Population Mitotic Cells (%)” value [1] was 8%, the “Population Normal (%)” value [1] was 94% and the “Population Pyknosed Nuclei (%)” value [1] was 83%. For the same molecule, the “Population Tubulin-Different-Phenotype (%)” value [1] was 100%, the “Total Cell Count” value [1] was 137 and the “Population Apoptotic (%)” value [2] was 95%. For the same molecule, the “Population Fragmented Nuclei (%)” value [2] was 10%, the “Population Healthy Nuclei (%)” value [2] was 4% and the “Population Hoechst High Intensity Objects (%)” value [2] was 20%. The “Population Membrane Permeable-Phenotype (%)” value [2] was 100%, the “Population Mitotic Cells (%)” value [2] was 5% and the “Population Normal (%)” value [2] was 79%. For the same molecule, the “Population Pyknosed Nuclei (%)” value [2] was 85%, the “Total Cell Count” value [2] was 88 and the “Population Apoptotic (%)” value [3] was 22%. For the same molecule, the “Population Fragmented Nuclei (%)” value [3] was 5%, the “Population Healthy Nuclei (%)” value [3] was 87% and the “Population Hoechst High Intensity Objects (%)” value [3] was 2%. For the same molecule, the “Population Membrane Permeable-Phenotype (%)” value [3] was 38%, the “Population Mitochondria Different-Phenotype (%)” value [3] was 11% and the “Population Mitotic Cells (%)” value [3] was 77%. The “Population Normal (%)” value [3] was 97%, the “Population Pyknosed Nuclei (%)” value [3] was 6% and the “Population Tubulin-Different-Phenotype (%)” value [3] was 17%. For the same molecule, the “Total Cell Count” value [3] was 142, the “Population Apoptotic (%)” value [4] was 33% and the “Population Fragmented Nuclei (%)” value [4] was 12%. For the same molecule, the “Population Healthy Nuclei (%)” value [4] was 81%, the “Population Hoechst High Intensity Objects (%)” value [4] was 10% and the “Population Membrane Permeable-Phenotype (%)” value [4] was 24%. The “Population Mitochondria Different-Phenotype (%)” value [4] was 22%, the “Population Mitotic Cells (%)” value [4] was 66% and the “Population Normal (%)” value [4] was 89%. For the same molecule, the “Population Pyknosed Nuclei (%)” value [4] was 5%, the “Population Tubulin-Different-Phenotype (%)” value [4] was 14% and the “Total Cell Count” value [4] was 122. For the same molecule, the “Population Apoptotic (%)” value [5] was 99%, the “Population Fragmented Nuclei (%)” value [5] was 8% and the “Population Healthy Nuclei (%)” value [5] was 4%. For the same molecule, the “Population Hoechst High Intensity Objects (%)” value [5] was 13%, the “Population Membrane Permeable-Phenotype (%)” value [5] was 100% and the “Population Mitochondria Different-Phenotype (%)” value [5] was 100%. For the same molecule, the “Population Mitotic Cells (%)” value [5] was 0%, the “Population Normal (%)” value [5] was 86% and the “Population Pyknosed Nuclei (%)” value [5] was 87%. The “Population Tubulin-Different-Phenotype (%)” value [5] was 100%, the “Total Cell Count” value [5] was 137 and the “Population Apoptotic (%)” value [6] was 100%. For the same molecule, the “Population Fragmented Nuclei (%)” value [6] was 14%, the “Population Healthy Nuclei (%)” value [6] was 5% and the “Population Hoechst High Intensity Objects (%)” value [6] was 21%. The “Population Normal (%)” value [6] was 78%, the “Population Pyknosed Nuclei (%)” value [6] was 79% and the “Total Cell Count” value [6] was 85. The “Population Apoptotic (%)” value [7] was 70%, the “Population Fragmented Nuclei (%)” value [7] was 5% and the “Population Hoechst High Intensity Objects (%)” value [7] was 3%. For the same molecule, the “Population Mitochondria Different-Phenotype (%)” value [7] was 11%, the “Population Mitotic Cells (%)” value [7] was 29% and the “Population Normal (%)” value [7] was 96%. The “Population Pyknosed Nuclei (%)” value [7] was 9%, the “Population Tubulin-Different-Phenotype (%)” value [7] was 9% and the “Total Cell Count” value [7] was 186. For the same molecule, the “Population Apoptotic (%)” value [8] was 42%, the “Population Fragmented Nuclei (%)” value [8] was 9% and the “Population Healthy Nuclei (%)” value [8] was 84%. The “Population Hoechst High Intensity Objects (%)” value [8] was 8%, the “Population Membrane Permeable-Phenotype (%)” value [8] was 20% and the “Population Mitochondria Different-Phenotype (%)” value [8] was 23%. The “Population Mitotic Cells (%)” value [8] was 57%, the “Population Normal (%)” value [8] was 91% and the “Population Pyknosed Nuclei (%)” value [8] was 5%. For the same molecule, the “Population Tubulin-Different-Phenotype (%)” value [8] was 19% and the “Total Cell Count” value [8] was 135.
For `CNc1nc(NCc2ccc(NS(C)(=O)=O)cc2Cl)cc(-c2ccccn2)n1`, the “Population Apoptotic (%)” value [1] was 35%, the “Population Fragmented Nuclei (%)” value [1] was 12% and the “Population Healthy Nuclei (%)” value [1] was 70%. For the same molecule, the “Population Hoechst High Intensity Objects (%)” value [1] was 10%, the “Population Membrane Permeable-Phenotype (%)” value [1] was 7% and the “Population Mitochondria Different-Phenotype (%)” value [1] was 12%. The “Population Mitotic Cells (%)” value [1] was 64%, the “Population Normal (%)” value [1] was 89% and the “Population Pyknosed Nuclei (%)” value [1] was 17%. For the same molecule, the “Population Tubulin-Different-Phenotype (%)” value [1] was 19%, the “Total Cell Count” value [1] was 121 and the “Population Apoptotic (%)” value [2] was 33%. For the same molecule, the “Population Fragmented Nuclei (%)” value [2] was 11%, the “Population Healthy Nuclei (%)” value [2] was 82% and the “Population Hoechst High Intensity Objects (%)” value [2] was 8%. The “Population Membrane Permeable-Phenotype (%)” value [2] was 0%, the “Population Mitochondria Different-Phenotype (%)” value [2] was 9% and the “Population Mitotic Cells (%)” value [2] was 66%. The “Population Normal (%)” value [2] was 91%, the “Population Pyknosed Nuclei (%)” value [2] was 5% and the “Population Tubulin-Different-Phenotype (%)” value [2] was 11%. The “Total Cell Count” value [2] was 61, the “Population Apoptotic (%)” value [3] was 61% and the “Population Fragmented Nuclei (%)” value [3] was 13%. The “Population Healthy Nuclei (%)” value [3] was 75%, the “Population Hoechst High Intensity Objects (%)” value [3] was 10% and the “Population Membrane Permeable-Phenotype (%)” value [3] was 5%. For the same molecule, the “Population Mitochondria Different-Phenotype (%)” value [3] was 29%, the “Population Mitotic Cells (%)” value [3] was 38% and the “Population Normal (%)” value [3] was 89%. For the same molecule, the “Population Tubulin-Different-Phenotype (%)” value [3] was 37%, the “Total Cell Count” value [3] was 91 and the “Population Apoptotic (%)” value [4] was 57%. For the same molecule, the “Population Fragmented Nuclei (%)” value [4] was 6%, the “Population Healthy Nuclei (%)” value [4] was 81% and the “Population Hoechst High Intensity Objects (%)” value [4] was 9%. For the same molecule, the “Population Membrane Permeable-Phenotype (%)” value [4] was 12%, the “Population Mitochondria Different-Phenotype (%)” value [4] was 32% and the “Population Mitotic Cells (%)” value [4] was 42%. The “Population Normal (%)” value [4] was 90%, the “Population Pyknosed Nuclei (%)” value [4] was 11% and the “Population Tubulin-Different-Phenotype (%)” value [4] was 30%. The “Total Cell Count” value [4] was 56, the “Population Apoptotic (%)” value [5] was 50% and the “Population Fragmented Nuclei (%)” value [5] was 9%. The “Population Healthy Nuclei (%)” value [5] was 78%, the “Population Hoechst High Intensity Objects (%)” value [5] was 8% and the “Population Membrane Permeable-Phenotype (%)” value [5] was 3%. The “Population Mitochondria Different-Phenotype (%)” value [5] was 17%, the “Population Mitotic Cells (%)” value [5] was 50% and the “Population Normal (%)” value [5] was 91%. The “Population Pyknosed Nuclei (%)” value [5] was 11%, the “Population Tubulin-Different-Phenotype (%)” value [5] was 19% and the “Total Cell Count” value [5] was 125. The “Population Apoptotic (%)” value [6] was 25%, the “Population Fragmented Nuclei (%)” value [6] was 8% and the “Population Healthy Nuclei (%)” value [6] was 85%. The “Population Hoechst High Intensity Objects (%)” value [6] was 1%, the “Population Membrane Permeable-Phenotype (%)” value [6] was 0% and the “Population Mitochondria Different-Phenotype (%)” value [6] was 11%. The “Population Mitotic Cells (%)” value [6] was 75%, the “Population Normal (%)” value [6] was 98% and the “Population Pyknosed Nuclei (%)” value [6] was 5%. For the same molecule, the “Population Tubulin-Different-Phenotype (%)” value [6] was 11%, the “Total Cell Count” value [6] was 67 and the “Population Apoptotic (%)” value [7] was 52%. For the same molecule, the “Population Fragmented Nuclei (%)” value [7] was 18%, the “Population Healthy Nuclei (%)” value [7] was 67% and the “Population Hoechst High Intensity Objects (%)” value [7] was 8%. The “Population Membrane Permeable-Phenotype (%)” value [7] was 6%, the “Population Mitochondria Different-Phenotype (%)” value [7] was 23% and the “Population Mitotic Cells (%)” value [7] was 47%. For the same molecule, the “Population Normal (%)” value [7] was 91%, the “Population Pyknosed Nuclei (%)” value [7] was 14% and the “Population Tubulin-Different-Phenotype (%)” value [7] was 29%. The “Total Cell Count” value [7] was 113, the “Population Apoptotic (%)” value [8] was 50% and the “Population Fragmented Nuclei (%)” value [8] was 20%. The “Population Healthy Nuclei (%)” value [8] was 66%, the “Population Hoechst High Intensity Objects (%)” value [8] was 10% and the “Population Membrane Permeable-Phenotype (%)” value [8] was 4%. The “Population Mitochondria Different-Phenotype (%)” value [8] was 26%, the “Population Mitotic Cells (%)” value [8] was 50% and the “Population Normal (%)” value [8] was 89%. For the same molecule, the “Population Pyknosed Nuclei (%)” value [8] was 12%, the “Population Tubulin-Different-Phenotype (%)” value [8] was 17% and the “Total Cell Count” value [8] was 71. The “Population Apoptotic (%)” value [9] was 41%, the “Population Fragmented Nuclei (%)” value [9] was 12% and the “Population Healthy Nuclei (%)” value [9] was 76%. The “Population Hoechst High Intensity Objects (%)” value [9] was 7%, the “Population Membrane Permeable-Phenotype (%)” value [9] was 0% and the “Population Mitochondria Different-Phenotype (%)” value [9] was 21%. For the same molecule, the “Population Mitotic Cells (%)” value [9] was 58%, the “Population Normal (%)” value [9] was 92% and the “Population Pyknosed Nuclei (%)” value [9] was 11%. For the same molecule, the “Population Tubulin-Different-Phenotype (%)” value [9] was 21%, the “Total Cell Count” value [9] was 114 and the “Population Apoptotic (%)” value [10] was 0%. The “Population Fragmented Nuclei (%)” value [10] was 6%, the “Population Healthy Nuclei (%)” value [10] was 90% and the “Population Hoechst High Intensity Objects (%)” value [10] was 3%. The “Population Membrane Permeable-Phenotype (%)” value [10] was 2%, the “Population Mitochondria Different-Phenotype (%)” value [10] was 19% and the “Population Mitotic Cells (%)” value [10] was 100%. For the same molecule, the “Population Normal (%)” value [10] was 96%, the “Population Pyknosed Nuclei (%)” value [10] was 3% and the “Population Tubulin-Different-Phenotype (%)” value [10] was 15%. For the same molecule, the “Total Cell Count” value [10] was 71, the “Population Apoptotic (%)” value [11] was 64% and the “Population Healthy Nuclei (%)” value [11] was 53%. The “Population Hoechst High Intensity Objects (%)” value [11] was 8%, the “Population Membrane Permeable-Phenotype (%)” value [11] was 7% and the “Population Mitochondria Different-Phenotype (%)” value [11] was 28%. The “Population Mitotic Cells (%)” value [11] was 35%, the “Population Normal (%)” value [11] was 91% and the “Population Pyknosed Nuclei (%)” value [11] was 25%. For the same molecule, the “Population Tubulin-Different-Phenotype (%)” value [11] was 10%, the “Total Cell Count” value [11] was 165 and the “Population Apoptotic (%)” value [12] was 44%. For the same molecule, the “Population Fragmented Nuclei (%)” value [12] was 21%, the “Population Healthy Nuclei (%)” value [12] was 51% and the “Population Hoechst High Intensity Objects (%)” value [12] was 13%. For the same molecule, the “Population Membrane Permeable-Phenotype (%)” value [12] was 20%, the “Population Mitochondria Different-Phenotype (%)” value [12] was 41% and the “Population Mitotic Cells (%)” value [12] was 55%. The “Population Normal (%)” value [12] was 86%, the “Population Pyknosed Nuclei (%)” value [12] was 27% and the “Population Tubulin-Different-Phenotype (%)” value [12] was 23%. The “Total Cell Count” value [12] was 124.
